TAAR1 ag: human TAAR1 agonists, primary screen, Fluo-8 calcium fluorescence, CHO RD-HGA16 cells; vehicle wells 0%, saturating PEA agonist 100%; Trace amine-associated receptor 1 (Homo sapiens), Q96RJ0; activation, % at 3 µM; AID 624467, 2012; 0.99% of 360,000 active;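 active = activation above the mean activation of all test compounds in the run plus 3 SD, cut at about 38% in these data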
Target sequence (Q96RJ0 whole entry, looked up): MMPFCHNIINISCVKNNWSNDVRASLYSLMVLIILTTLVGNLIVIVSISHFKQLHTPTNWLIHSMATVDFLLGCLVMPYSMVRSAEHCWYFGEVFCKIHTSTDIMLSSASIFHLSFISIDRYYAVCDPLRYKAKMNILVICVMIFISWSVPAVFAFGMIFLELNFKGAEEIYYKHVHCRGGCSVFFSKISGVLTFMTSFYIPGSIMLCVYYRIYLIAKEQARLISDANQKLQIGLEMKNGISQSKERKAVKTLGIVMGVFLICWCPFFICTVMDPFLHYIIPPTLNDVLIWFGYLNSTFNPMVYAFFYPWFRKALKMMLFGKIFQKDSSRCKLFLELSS
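test system = CHO RD-HGA16 cells carrying human TAAR1 plus Gα16 | schedule = 17-24 h seeding, 75 min 37 °C dye, 30 min RT | compound dosing = 3 µM single concentration | control set = DMSO and PEA EC100 | replicates = n 1 | signal = Fluo-8 fluorescence, 5 s baseline then 140 s kinetic read | measure = percent activation vs PEA EC100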
M1 antag: human M1 muscarinic receptor antagonists, primary screen, CHO-K1 cells, Fluo-8 calcium fluorescence, 1536-well | Muscarinic acetylcholine receptor M1 (Homo sapiens), P11229 | CHO-K1 hM1, ACh EC80 antagonist | inhibition, % at 3 µM | 1.3% of 360,000 active | AID 588852, 2011;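 active = percent inhibition above its own plate's cutoff, namely the mean of that plate's compound wells plus 3 SD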;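 note: peak over basal fluorescence ratio during 140 s after agonist addition; 0% = ACh EC80 plus DMSO and 100% = DMSO alone without agonist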
CHRM1 agonist: human M1 muscarinic receptor agonists, primary screen, Fluo-8 calcium fluorescence, CHO-K1 cells, HTS; Muscarinic acetylcholine receptor M1 (Homo sapiens), P11229; CHO-K1 hM1, agonist mode; 0% DMSO, 100% acetylcholine EC100; activation, % at 3 µM; 0.33% of 360,000 active; AID 588814, 2011;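 active = activation above the run's mean compound activation plus 3 SD, cut at about 16% in these data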;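 note: peak over basal fluorescence ratio within a 140 s kinetic read after compound addition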
TAAR1 antagonist: human TAAR1 antagonists, primary screen, Fluo-8 calcium fluorescence, CHO RD-HGA16 cells; Trace amine-associated receptor 1 (Homo sapiens), Q96RJ0; antagonist; inhibition, % at 3 µM; 1.5% of 360,000 active;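 active = inhibition above a per-plate cutoff, the mean inhibition of test compounds on that plate plus 3 SD, cut at about 49% in these data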;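 note: 0% = DMSO plus EC80 beta-PEA response and 100% = DMSO alone without agonist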
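System: CHO RD-HGA16 cells bearing hTAAR1. Reagent: EC80 β-phenethylamine stimulus. Schedule: seeding 17-24 h prior, 75-min 37 °C, 30-min RT dye loading. Signal: Fluo-8 intracellular calcium dye fluorescence, real-time kinetic reads. Read-out: % inhibition from peak post-agonist over basal fluorescence ratio. Benchmarks: vehicle wells and EC80 agonist wells. Replicates: n of 1.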
CHRM1 PAM: human M1 muscarinic receptor positive allosteric modulators, primary screen, CHO-K1 cells, Fluo-8 calcium fluorescence, 1536-well. Muscarinic acetylcholine receptor M1 (Homo sapiens), P11229. CHO-K1 hM1, ACh EC20; 0% = ACh EC20, 100% = maximal ACh. activation, % at 3 µM. 0.088% of 360,000 active. AID 588819, 2011; in the data active = activation above about 19%, passing the limit was not always enough
Active calls of the source: *; / = no result given. The list is not random: actives were taken first. Their share in the collection is about 3.4%.

SMILES	TAAR1 ag	M1 antag	CHRM1 agonist	TAAR1 antagonist	CHRM1 PAM
CCC(C)c1ccc(C(C)NC(=S)NCc2ccc(F)cc2)cc1 (stereo unspecified)	7	34*	-6	37	-17
CCn1c(=O)c(C(=O)Nc2nc3ccccc3[nH]2)c(O)c2ccccc21	15	51*	5	93*	-12
CCCCN(CC)CCCNC(=O)c1cn(CC)c2ccc(S(=O)(=O)N3CCc4ccccc4C3)cc2c1=O	0	18	-6	-8	-13
Cc1[nH]nc(SCC(=O)NCCc2ccccc2)c1[N+](=O)[O-]	39*	-10	0	75*	8
CCCCC[C@H](C)N1C[C@@H](COCc2ccccc2)Oc2cc(N3CCC[C@@H]3COC)ccc2S1(=O)=O	1	/	/	-10	/
Cc1ccc(S(C)(=O)=O)cc1C(=O)OCC(=O)N(Cc1ccccc1)Cc1ccccc1	17	21	-3	54*	-11
COC(=O)C[C@H]1CC[C@@H](NC(=O)Nc2cccc(OC)c2)[C@@H](CO)O1	1	/	/	-10	/
CCOC(=O)[C@]12CCCC=C1N(Cc1cccc3ccccc13)C(=O)[C@H](CC(=O)NCc1ccc(OC)c(OC)c1)C2	0	/	/	31	/
Cc1[nH]c2ccccc2c1/C=N/Nc1ccc([N+](=O)[O-])cc1	14	35*	16*	47	-10
COc1ccc(Br)cc1C1CC(=O)N2CN(C)CSC2=C1C#N (stereo unspecified)	46*	-3	14	-9	0
O=C(COc1ncnc2cc([N+](=O)[O-])ccc12)NC(=O)NC1CCCCC1	41*	-7	-4	-2	2
C=CCN1C[C@H](COC(=O)CSc2ccccc2)Oc2cccc(F)c2S1(=O)=O	2	/	/	28	/
O=C(Nc1ccc(Br)c(C(F)(F)F)c1)c1ccc(C(F)(F)F)cc1	3	63*	0	6	-23
CN(C)c1ccc(C(=O)/C=C/c2cccnc2)cc1	0	-8	-5	-4	7
COc1ccccc1/C=N/NC(=O)c1cccc(NC(=O)c2ccccc2Cl)c1	10	7	1	49*	-7
CCCn1cc(CN2CCCC(C(=O)c3ccc4c(c3)OCO4)C2)c(C)n1 (stereo unspecified)	1	65*	-5	7	-24
CC(C)c1ccccc1OCCCN1CCCC1	2	42*	-10	-12	-26
O=C(COC(=O)c1ccccc1SCC(=O)N1CCCC1)Nc1ccccc1	5	-17	1	18	10
CN(c1ccccc1)S(=O)(=O)c1ccc(Cl)c(C(=O)Nc2ccncc2)c1	3	20	0	24	-10
COc1ccc(-n2nc(C(=O)NCC(=O)N(C)Cc3ccccc3)c3ccccc3c2=O)cc1OC	9	3	-8	49*	-3
CCOC(=O)C1(C)CCCN1C(=O)c1c(F)cccc1F (stereo unspecified)	1	-12	-2	-4	7
O=C(NCCN1C(=O)S/C(=C/c2cccnc2)C1=O)c1cccs1	1	-10	-3	3	8
C=CC[C@H](CC(=O)NCCO)C(=O)N[C@H](COC(=O)[C@@H](CC=C)CC(=O)OC(C)(C)C)Cc1c[nH]c2ccccc12	10	2	0	34	6

Bioassay records deposited in PubChem BioAssay by The Scripps Research Institute Molecular Screening Center.
